High-throughput results from PubChem.
XiGFP reactiv = activators of X-chromosome reactivation in mouse fibroblasts. 360,000 compounds, 0.055% hits. activation, % at 7.58 µM. AID 743238. XiGFP mouse fibroblasts, % GFP-positive cells imaging, 3 d; cells co-treated with 5-aza-dC sensitizer; scaled so ellipticine positive control = 100%;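 active = mean normalized replicate activation at least 10% and every replicate at or above 10%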;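 also: 0% = median of on-plate neutral control wells and 100% = ellipticine 6 µM median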
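Material: XiGFP fibroblasts, SV40-immortalized; Buffer or medium: DMEM containing 5-aza-dC; Compound dosing: single point; Times: 3 days compound exposure.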
E-selectin induc = induces E-selectin expression in human endothelial cells. HUVEC E-selectin immunofluorescence imaging; normalized: neutral wells 0, TNF-alpha wells 100. activation, % at 7.58 µM. 260,000 compounds, 0.37% hits;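 active = mean E-selectin-positive cell signal at least 10% of the positive control, reached in at least 60% of replicates, without over 20% cell loss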
Target sequence (P16581 whole entry, looked up): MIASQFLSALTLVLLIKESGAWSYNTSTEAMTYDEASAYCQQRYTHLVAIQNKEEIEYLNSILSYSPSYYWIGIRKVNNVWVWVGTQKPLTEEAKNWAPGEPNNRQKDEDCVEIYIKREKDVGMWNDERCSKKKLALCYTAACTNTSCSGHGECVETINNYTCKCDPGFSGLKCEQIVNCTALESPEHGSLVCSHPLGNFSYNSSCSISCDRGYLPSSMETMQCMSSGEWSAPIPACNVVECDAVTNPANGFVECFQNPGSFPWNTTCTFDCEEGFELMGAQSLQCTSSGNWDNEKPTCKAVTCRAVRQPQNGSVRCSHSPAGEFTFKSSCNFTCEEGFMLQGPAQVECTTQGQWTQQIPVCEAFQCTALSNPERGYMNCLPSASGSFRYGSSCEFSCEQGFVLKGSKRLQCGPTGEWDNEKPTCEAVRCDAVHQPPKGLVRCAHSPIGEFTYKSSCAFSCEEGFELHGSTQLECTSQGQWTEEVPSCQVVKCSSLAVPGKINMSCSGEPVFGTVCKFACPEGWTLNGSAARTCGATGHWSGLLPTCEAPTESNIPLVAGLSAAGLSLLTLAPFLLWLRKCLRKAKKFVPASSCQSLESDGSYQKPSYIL
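Test system – human umbilical vein endothelial cells (HUVEC), E-selectin induction · Input – 3,000 HUVEC seeded per well · Buffer or medium – EGM-2, gelatin · Compound dosing – single-point compound dose · Detection – immunofluorescence imaging · Measure – percent E-selectin-positive cells · Controls – TNF-alpha high, DMSO low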
An asterisk follows results filed as active; ? = inconclusive; . = no result shown. This excerpt belongs to a sample that is enriched for hits.

SMILES	XiGFP reactiv	E-selectin induc
COc1ccc(OCCN2CCN(S(=O)(=O)c3ccccc3C#N)CC2)cc1	0	.
C[C@H](CO)N1C[C@H](C)[C@H](CN(C)Cc2ccc3c(c2)OCO3)Oc2ncc(-c3cc4ccccc4o3)cc2C1=O	0	0
CC(C)NC(=O)N(C)C[C@@H]1Oc2c(NC(=O)c3ccc(-c4nccs4)cc3)cccc2C(=O)N([C@H](C)CO)C[C@H]1C	0	91*
O=C(C[C@H]1C=C[C@@H](NC(=O)C2CCOCC2)[C@H](CO)O1)NCc1ccccc1Cl	0	-2
COC1=CC(=O)c2nc(Cl)ccc2C1=O	?	0
O=C(NC1CCCC1)C1C(c2ccc(C(F)(F)F)cc2)=Nc2ccccc2N1C(=O)c1ccccc1 (stereo not given)	0	136*
Cc1nc(=O)c(-c2ccccc2)c(C)n1-c1cccc(/C=C/C(=O)O)c1	0	0
CN(C)CC(=O)N1[C@@H](CO)[C@H](c2ccccc2)C12CN(C(=O)C1CCCC1)C2	0	.
CC(=O)[C@@]1(O)Cc2c(O)c3c(c(O)c2[C@H](O[C@H]2C[C@H](N)[C@H](O)[C@H](C)O2)C1)C(=O)c1ccccc1C3=O	109*	3
Cc1noc(C)c1NC(=O)N(C)C[C@H]1Oc2ccc(NC(=O)c3ccncc3)cc2C(=O)N([C@H](C)CO)C[C@@H]1C	0	365*
CCCNC(=O)N(C)C[C@@H]1Oc2ncc(C3=CCCCC3)cc2C(=O)N([C@H](C)CO)C[C@@H]1C	1	0
CCOc1ccccc1N1CCN(C(=O)CSc2ccc3c(c2)OCCO3)CC1	0	79*
C[C@H](CO)N1C[C@H](C)[C@H](CN(C)Cc2ccc3c(c2)OCO3)Oc2ccc(NC(=O)Cn3cnnn3)cc2C1=O	0	39*
C[C@@H]1CN([C@H](C)CO)S(=O)(=O)c2ccc(-c3ccc(C(=O)N(C)C)cc3)cc2O[C@H]1CN(C)C(=O)C1CC1	-1	1
C[C@H]1CN([C@@H](C)CO)C(=O)Cc2cc(NC(=O)Nc3ccc4c(c3)OCO4)ccc2O[C@@H]1CN(C)C	0	233*
COc1ccc(S(=O)(=O)N(C)C[C@H]2Oc3ccc(NS(=O)(=O)c4c(C)noc4C)cc3C(=O)N([C@H](C)CO)C[C@@H]2C)cc1	-1	1
O=C(/C=C/c1ccccn1)c1ccc(Br)cc1O	0	105*
C/C=C/c1ccc([C@H]2[C@@H](CO)N(CC3CCCC3)[C@H]2CNC(C)=O)cc1	0	0
Cc1noc(C)c1NC(=O)N(C)C[C@@H]1Oc2ccc(NC(=O)c3ccncc3)cc2C(=O)N([C@@H](C)CO)C[C@@H]1C	0	-5
CO[C@@H]1CN(C)C(=O)c2ccc(NC(=O)Nc3ccc(F)cc3)cc2OC[C@@H](C)N(C(=O)c2ccc(F)cc2)C[C@H]1C	0	44*
C[C@@H]1CN([C@H](C)CO)C(=O)c2cc(C3=CCCC3)cnc2O[C@H]1CN(C)C(=O)Nc1ccccc1	-1	49*
CCOC(=O)c1c(-c2ccc(OC)cc2)csc1/N=C/C1C(=O)CCCC1=O	0	278*
C[C@H](CO)N1C[C@H](C)[C@H](CN(C)C(=O)Nc2ccc(F)cc2)Oc2ccc(NC(=O)CCCCCC(=O)Nc3ccccc3N)cc2C1=O	0	-15
C[C@H](CO)N1C[C@H](C)[C@H](CN(C)S(C)(=O)=O)Oc2ccc(NC(=O)C3CCCCC3)cc2C1=O	0	41*
CC(=O)N1CC(=O)N2[C@H](C1)[C@H](c1ccc(-c3ccc(C#N)cc3)cc1)[C@@H]2CO	1	.
SMILES	XiGFP reactiv	E-selectin induc
CCOC(=O)Cn1c(=NC(=O)C2COc3ccccc3O2)sc2cc(S(N)(=O)=O)ccc21 (stereo not given)	0	2
CO[C@@H]1CN(C)C(=O)c2cc(NC(=O)c3cccc(F)c3)ccc2OC[C@@H](C)N(C(C)=O)C[C@H]1C	0	0
CNC[C@@H]1Oc2ccc(NS(C)(=O)=O)cc2CC(=O)N(C)C[C@@H]1C	0	.
CCCNC(=O)N1CC2(C1)CN(C(=O)CC)[C@@H](CO)c1[nH]c3cc(OC)ccc3c12	0	0
COc1ccc(NC(=O)NC2(C(=O)N3CCOCC3)CCCCC2)cc1	0	39*
COc1cccc(CC(=O)Nc2ccc(S(=O)(=O)N3CCCCC3)cc2)c1	0	0
C[C@@H]1CN([C@@H](C)CO)C(=O)c2c(c3ccccc3n2C)-c2ccccc2CO[C@@H]1CN(C)C(=O)c1cc(Cl)cc(Cl)c1	-1	-2
CCC(=O)Oc1cccc(C(=O)Nc2cccc(NC(=O)c3ccco3)c2)c1	0	38*
CSc1nc2ccsc2c(=O)n1-c1ccccc1	0	.
O=C(O)C1CCN(c2nc(-c3ccccc3)c3cc(Br)ccc3n2)CC1	0	34*
COc1cc(OC)cc(C(=O)N[C@H](C(=O)OCC(=O)Nc2ccc(C(C)C)cc2)C(C)C)c1	0	64*
Cn1cnc(S(=O)(=O)NCc2ccccc2)c1	0	0
Cc1noc(C)c1COc1ccccc1C(=O)N1CCN(S(=O)(=O)c2ccc(F)c(F)c2)CC1	0	94*
C[C@@H]1CN(C)C(=O)c2cc(NS(C)(=O)=O)ccc2O[C@@H]1CN(C)S(C)(=O)=O	0	.
O=C(C[C@@H]1CC[C@H]2[C@@H](COC[C@H](O)CN2Cc2cc(F)cc(F)c2)O1)NC1CCC1	0	0
C[C@@H]1CN([C@H](C)CO)C(=O)Cc2cc(NC(=O)CCN3CCOCC3)ccc2O[C@H]1CN(C)S(C)(=O)=O	0	332*
COc1ccc(OCCNC(=O)C(Cc2c[nH]c3ccccc23)NC(C)=O)cc1 (stereo not given)	0	.
Cc1ccc(-c2nn(-c3cc(N4CCNCC4)ccc3[N+](=O)[O-])c(=O)c3ccccc23)cc1	0	66*
COc1ccc2c3c([nH]c2c1)[C@H](CO)N(C(=O)Nc1ccc(F)cc1)CC31CCN(Cc2nccs2)CC1	0	.
CNC[C@H]1Oc2ccc(N)cc2CC(=O)N(C)C[C@@H]1C	0	.
COc1cccc(NC(=O)C[C@@H]2CC[C@H]3[C@@H](COc4ccc(NC(=O)C5CCCC5)cc4C(=O)N3C)O2)c1	0	.
C[C@@H]1CN([C@@H](C)CO)C(=O)c2cccc(NC(=O)C3CC3)c2O[C@H]1CN(C)Cc1ccc(Oc2ccccc2)cc1	0	-1
O=C(CNC(=O)c1ccccc1)N=Nc1c(O)[nH]c2ccc(Br)cc12	0	.
CCOC(=O)/C=c1\s/c(=C\c2ccccc2C)c(=O)n1CC(=O)NCc1ccc2c(c1)OCO2	0	.
C/C=C/c1cccc(-c2nc(C(=O)NC3CCC3)cc3c2[C@H](CCO)N([S@@](=O)C(C)(C)C)C3)c1	0	.
SMILES	XiGFP reactiv	E-selectin induc
COc1cccc(CCC(=O)N2CCC(n3nccc3NC(=O)CC(C)C)CC2)c1	0	39*
COc1cccc(CN2[C@@H](CO)[C@H](c3ccccc3)C23CN(Cc2ccccc2OC)C3)c1	0	.
CC[N+]1=C(C)C(C)(C)c2cc(C)ccc21	73*	169*
C[C@H](CO)N1C[C@H](C)[C@@H](CN(C)C)Oc2ccc(NC(=O)Nc3ccccc3)cc2CC1=O	0	-7
COc1cc(OC)cc(C(=O)N[C@H](C(=O)OCC(=O)Nc2ccc(OC)c(OC)c2)C(C)C)c1	0	.
C[C@@H]1CN([C@@H](C)CO)S(=O)(=O)c2ccc(-c3cncnc3)cc2O[C@H]1CN(C)C(=O)C1CC1	0	-2
